Assay results reported in PMC8760560 (iScience, 2021).
Each block holds one molecule with its values, some of them ahead of it.

Legend:
[1] = tested on: mouse embryonic stem (ES) cells; settings: 100 μM; ref Wei et al., 2012; cited from earlier work
[2] = tested on: cADPR-evoked Ca^2+ release; assay: cADPR-evoked Ca2+ release in sea urchin egg homogenate; type: biochemical, Strongylocentrotus purpuratus; settings: for mode of inhibition of cADPR action: cADPR concentration-response curves at increasing inhibitor concentrations; for inhibition of cADPR-evoked Ca2+ signals: primary screen, 6 min preincubation
In short: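 Primary screen in S. purpuratus egg homogenate, loaded with Ca2+ and 3 μM fluo-3 at 17°C and diluted stepwise to 1.25% over 3 h. Fluo-3 was read at ex 485/em 525 nm. Library compounds at 25 μM final were preincubated for 6 min (35 cycles), then cADPR 300 nM final was added. Screens ran in singlicate or duplicate, with Z' calculated from vehicle and cADPR responses.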

[3] = tested on: NAADP-evoked Ca^2+ release; settings: data from a recent screen against NAADP action; ref Gunaratne et al., 2018; cited from earlier work
[4] = tested on: NAADP-evoked Ca^2+ release; assay: NAADP-evoked Ca2+ release in sea urchin egg homogenate; type: biochemical, Strongylocentrotus purpuratus; settings: NAADP 200 nM; at concentrations completely inhibiting cADPR-evoked signals
IP3-evoked Ca^2+ release = assay: IP3-evoked Ca2+ release in sea urchin egg homogenate; type: biochemical, Strongylocentrotus purpuratus; settings: IP3 500 nM; at concentrations completely inhibiting cADPR-evoked signals
[5] = tested on: RyRs (caffeine-evoked Ca^2+ release); assay: caffeine-evoked Ca2+ release in sea urchin egg homogenate; type: biochemical, Strongylocentrotus purpuratus; settings: caffeine 15 mM
In short: (§1)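 Fluo-3-loaded S. purpuratus egg homogenate (1.25%, pH 7.2 intracellular-like medium, 17°C loading) was preincubated with increasing test compound concentrations. Release was then evoked by cADPR 300 nM, caffeine 15 mM or ryanodine 100 μM, with fluorescence read at ex 485/em 525 nm. Concentration-response data came from three independent biological experiments with four technical replicates each.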

[6] = tested on: RyRs (ryanodine-evoked Ca^2+ release); assay: ryanodine-evoked Ca2+ release in sea urchin egg homogenate; type: biochemical, Strongylocentrotus purpuratus; settings: ryanodine 100 μM
In short: as §1

[7] = tested on: cADPR-sensitive Ca^2+ stores; type: biochemical, Strongylocentrotus purpuratus; settings: ≤100μM
U2OS cells = assay: cADPR microinjection into single U2OS cells expressing GCaMP-6M; type: cell-based, human; settings: 5 μM preincubation; cADPR 30 μM pipette concentration
In short: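 U2OS cells were transfected with GCaMP-6M two days prior, seeded on collagen dishes and perfused with Ca2+-free HBSS. Cells in 5 μM test compound or 0.05% DMSO were microinjected with intracellular buffer (110 mM KCl, 10 mM NaCl, 20 mM HEPES, pH 7.2) containing vehicle or cADPR, giving about 300 nM intracellular. Spinning-disk imaging (ex 488 nm) gave peak ΔF/F0 and area under curve. Data from three independent experiments, mean ± stdev.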

[8] = tested on: human induced pluripotent stem cells (iPSCs); assay: cardiomyocyte differentiation of induced pluripotent stem cells; type: cell-based; settings: 1 μM for 5 days, versus control cultures
In short: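 Human iPSCs derived from dermal fibroblasts were grown on Matrigel in mTeSR1 and differentiated by Wnt modulation (CHIR, then 5 μM IWP-4 at day 3). From day 0 they received 1 μM test compound (from a 10 mM DMSO stock) or DMSO for 23 h or 5 days. Troponin T-positive cells per Hoechst-stained nuclei were counted at day 8 or 15. Western blot troponin T was normalized to GAPDH as % vehicle. Three independent experiments, mean ± stdev.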

RyR1 = RyR1 (Sus scrofa, UniProt P16960); assay: [3H]-ryanodine binding to skeletal SR vesicles; set-up: species or system porcine
In short: (§2)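 Porcine SR vesicles, skeletal (1 mg/mL, 10 nM [3H]-ryanodine) and cardiac (3 mg/mL, 7.5 nM [3H]-ryanodine), were incubated for 3 h at 37°C with test compound or 0.02% DMSO. The pH 7.0 K-PIPES buffer contained 150 mM KCl, 0.1 μM calmodulin, GSH, DTT, 1 mM EGTA and CaCl2 giving 100 nM or 30 μM free Ca2+. Non-specific binding was defined with 40 μM unlabeled ryanodine. Bound ligand was filtered and counted by scintillation, and expressed relative to DMSO. Three SR batches, triplicates.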

RyR2 = RyR2 (Sus scrofa, UniProt A0A5G2R1W3); assay: [3H]-ryanodine binding to cardiac SR vesicles; set-up: species or system porcine
In short: as §2

Chain of RyR1 (P16960 whole entry): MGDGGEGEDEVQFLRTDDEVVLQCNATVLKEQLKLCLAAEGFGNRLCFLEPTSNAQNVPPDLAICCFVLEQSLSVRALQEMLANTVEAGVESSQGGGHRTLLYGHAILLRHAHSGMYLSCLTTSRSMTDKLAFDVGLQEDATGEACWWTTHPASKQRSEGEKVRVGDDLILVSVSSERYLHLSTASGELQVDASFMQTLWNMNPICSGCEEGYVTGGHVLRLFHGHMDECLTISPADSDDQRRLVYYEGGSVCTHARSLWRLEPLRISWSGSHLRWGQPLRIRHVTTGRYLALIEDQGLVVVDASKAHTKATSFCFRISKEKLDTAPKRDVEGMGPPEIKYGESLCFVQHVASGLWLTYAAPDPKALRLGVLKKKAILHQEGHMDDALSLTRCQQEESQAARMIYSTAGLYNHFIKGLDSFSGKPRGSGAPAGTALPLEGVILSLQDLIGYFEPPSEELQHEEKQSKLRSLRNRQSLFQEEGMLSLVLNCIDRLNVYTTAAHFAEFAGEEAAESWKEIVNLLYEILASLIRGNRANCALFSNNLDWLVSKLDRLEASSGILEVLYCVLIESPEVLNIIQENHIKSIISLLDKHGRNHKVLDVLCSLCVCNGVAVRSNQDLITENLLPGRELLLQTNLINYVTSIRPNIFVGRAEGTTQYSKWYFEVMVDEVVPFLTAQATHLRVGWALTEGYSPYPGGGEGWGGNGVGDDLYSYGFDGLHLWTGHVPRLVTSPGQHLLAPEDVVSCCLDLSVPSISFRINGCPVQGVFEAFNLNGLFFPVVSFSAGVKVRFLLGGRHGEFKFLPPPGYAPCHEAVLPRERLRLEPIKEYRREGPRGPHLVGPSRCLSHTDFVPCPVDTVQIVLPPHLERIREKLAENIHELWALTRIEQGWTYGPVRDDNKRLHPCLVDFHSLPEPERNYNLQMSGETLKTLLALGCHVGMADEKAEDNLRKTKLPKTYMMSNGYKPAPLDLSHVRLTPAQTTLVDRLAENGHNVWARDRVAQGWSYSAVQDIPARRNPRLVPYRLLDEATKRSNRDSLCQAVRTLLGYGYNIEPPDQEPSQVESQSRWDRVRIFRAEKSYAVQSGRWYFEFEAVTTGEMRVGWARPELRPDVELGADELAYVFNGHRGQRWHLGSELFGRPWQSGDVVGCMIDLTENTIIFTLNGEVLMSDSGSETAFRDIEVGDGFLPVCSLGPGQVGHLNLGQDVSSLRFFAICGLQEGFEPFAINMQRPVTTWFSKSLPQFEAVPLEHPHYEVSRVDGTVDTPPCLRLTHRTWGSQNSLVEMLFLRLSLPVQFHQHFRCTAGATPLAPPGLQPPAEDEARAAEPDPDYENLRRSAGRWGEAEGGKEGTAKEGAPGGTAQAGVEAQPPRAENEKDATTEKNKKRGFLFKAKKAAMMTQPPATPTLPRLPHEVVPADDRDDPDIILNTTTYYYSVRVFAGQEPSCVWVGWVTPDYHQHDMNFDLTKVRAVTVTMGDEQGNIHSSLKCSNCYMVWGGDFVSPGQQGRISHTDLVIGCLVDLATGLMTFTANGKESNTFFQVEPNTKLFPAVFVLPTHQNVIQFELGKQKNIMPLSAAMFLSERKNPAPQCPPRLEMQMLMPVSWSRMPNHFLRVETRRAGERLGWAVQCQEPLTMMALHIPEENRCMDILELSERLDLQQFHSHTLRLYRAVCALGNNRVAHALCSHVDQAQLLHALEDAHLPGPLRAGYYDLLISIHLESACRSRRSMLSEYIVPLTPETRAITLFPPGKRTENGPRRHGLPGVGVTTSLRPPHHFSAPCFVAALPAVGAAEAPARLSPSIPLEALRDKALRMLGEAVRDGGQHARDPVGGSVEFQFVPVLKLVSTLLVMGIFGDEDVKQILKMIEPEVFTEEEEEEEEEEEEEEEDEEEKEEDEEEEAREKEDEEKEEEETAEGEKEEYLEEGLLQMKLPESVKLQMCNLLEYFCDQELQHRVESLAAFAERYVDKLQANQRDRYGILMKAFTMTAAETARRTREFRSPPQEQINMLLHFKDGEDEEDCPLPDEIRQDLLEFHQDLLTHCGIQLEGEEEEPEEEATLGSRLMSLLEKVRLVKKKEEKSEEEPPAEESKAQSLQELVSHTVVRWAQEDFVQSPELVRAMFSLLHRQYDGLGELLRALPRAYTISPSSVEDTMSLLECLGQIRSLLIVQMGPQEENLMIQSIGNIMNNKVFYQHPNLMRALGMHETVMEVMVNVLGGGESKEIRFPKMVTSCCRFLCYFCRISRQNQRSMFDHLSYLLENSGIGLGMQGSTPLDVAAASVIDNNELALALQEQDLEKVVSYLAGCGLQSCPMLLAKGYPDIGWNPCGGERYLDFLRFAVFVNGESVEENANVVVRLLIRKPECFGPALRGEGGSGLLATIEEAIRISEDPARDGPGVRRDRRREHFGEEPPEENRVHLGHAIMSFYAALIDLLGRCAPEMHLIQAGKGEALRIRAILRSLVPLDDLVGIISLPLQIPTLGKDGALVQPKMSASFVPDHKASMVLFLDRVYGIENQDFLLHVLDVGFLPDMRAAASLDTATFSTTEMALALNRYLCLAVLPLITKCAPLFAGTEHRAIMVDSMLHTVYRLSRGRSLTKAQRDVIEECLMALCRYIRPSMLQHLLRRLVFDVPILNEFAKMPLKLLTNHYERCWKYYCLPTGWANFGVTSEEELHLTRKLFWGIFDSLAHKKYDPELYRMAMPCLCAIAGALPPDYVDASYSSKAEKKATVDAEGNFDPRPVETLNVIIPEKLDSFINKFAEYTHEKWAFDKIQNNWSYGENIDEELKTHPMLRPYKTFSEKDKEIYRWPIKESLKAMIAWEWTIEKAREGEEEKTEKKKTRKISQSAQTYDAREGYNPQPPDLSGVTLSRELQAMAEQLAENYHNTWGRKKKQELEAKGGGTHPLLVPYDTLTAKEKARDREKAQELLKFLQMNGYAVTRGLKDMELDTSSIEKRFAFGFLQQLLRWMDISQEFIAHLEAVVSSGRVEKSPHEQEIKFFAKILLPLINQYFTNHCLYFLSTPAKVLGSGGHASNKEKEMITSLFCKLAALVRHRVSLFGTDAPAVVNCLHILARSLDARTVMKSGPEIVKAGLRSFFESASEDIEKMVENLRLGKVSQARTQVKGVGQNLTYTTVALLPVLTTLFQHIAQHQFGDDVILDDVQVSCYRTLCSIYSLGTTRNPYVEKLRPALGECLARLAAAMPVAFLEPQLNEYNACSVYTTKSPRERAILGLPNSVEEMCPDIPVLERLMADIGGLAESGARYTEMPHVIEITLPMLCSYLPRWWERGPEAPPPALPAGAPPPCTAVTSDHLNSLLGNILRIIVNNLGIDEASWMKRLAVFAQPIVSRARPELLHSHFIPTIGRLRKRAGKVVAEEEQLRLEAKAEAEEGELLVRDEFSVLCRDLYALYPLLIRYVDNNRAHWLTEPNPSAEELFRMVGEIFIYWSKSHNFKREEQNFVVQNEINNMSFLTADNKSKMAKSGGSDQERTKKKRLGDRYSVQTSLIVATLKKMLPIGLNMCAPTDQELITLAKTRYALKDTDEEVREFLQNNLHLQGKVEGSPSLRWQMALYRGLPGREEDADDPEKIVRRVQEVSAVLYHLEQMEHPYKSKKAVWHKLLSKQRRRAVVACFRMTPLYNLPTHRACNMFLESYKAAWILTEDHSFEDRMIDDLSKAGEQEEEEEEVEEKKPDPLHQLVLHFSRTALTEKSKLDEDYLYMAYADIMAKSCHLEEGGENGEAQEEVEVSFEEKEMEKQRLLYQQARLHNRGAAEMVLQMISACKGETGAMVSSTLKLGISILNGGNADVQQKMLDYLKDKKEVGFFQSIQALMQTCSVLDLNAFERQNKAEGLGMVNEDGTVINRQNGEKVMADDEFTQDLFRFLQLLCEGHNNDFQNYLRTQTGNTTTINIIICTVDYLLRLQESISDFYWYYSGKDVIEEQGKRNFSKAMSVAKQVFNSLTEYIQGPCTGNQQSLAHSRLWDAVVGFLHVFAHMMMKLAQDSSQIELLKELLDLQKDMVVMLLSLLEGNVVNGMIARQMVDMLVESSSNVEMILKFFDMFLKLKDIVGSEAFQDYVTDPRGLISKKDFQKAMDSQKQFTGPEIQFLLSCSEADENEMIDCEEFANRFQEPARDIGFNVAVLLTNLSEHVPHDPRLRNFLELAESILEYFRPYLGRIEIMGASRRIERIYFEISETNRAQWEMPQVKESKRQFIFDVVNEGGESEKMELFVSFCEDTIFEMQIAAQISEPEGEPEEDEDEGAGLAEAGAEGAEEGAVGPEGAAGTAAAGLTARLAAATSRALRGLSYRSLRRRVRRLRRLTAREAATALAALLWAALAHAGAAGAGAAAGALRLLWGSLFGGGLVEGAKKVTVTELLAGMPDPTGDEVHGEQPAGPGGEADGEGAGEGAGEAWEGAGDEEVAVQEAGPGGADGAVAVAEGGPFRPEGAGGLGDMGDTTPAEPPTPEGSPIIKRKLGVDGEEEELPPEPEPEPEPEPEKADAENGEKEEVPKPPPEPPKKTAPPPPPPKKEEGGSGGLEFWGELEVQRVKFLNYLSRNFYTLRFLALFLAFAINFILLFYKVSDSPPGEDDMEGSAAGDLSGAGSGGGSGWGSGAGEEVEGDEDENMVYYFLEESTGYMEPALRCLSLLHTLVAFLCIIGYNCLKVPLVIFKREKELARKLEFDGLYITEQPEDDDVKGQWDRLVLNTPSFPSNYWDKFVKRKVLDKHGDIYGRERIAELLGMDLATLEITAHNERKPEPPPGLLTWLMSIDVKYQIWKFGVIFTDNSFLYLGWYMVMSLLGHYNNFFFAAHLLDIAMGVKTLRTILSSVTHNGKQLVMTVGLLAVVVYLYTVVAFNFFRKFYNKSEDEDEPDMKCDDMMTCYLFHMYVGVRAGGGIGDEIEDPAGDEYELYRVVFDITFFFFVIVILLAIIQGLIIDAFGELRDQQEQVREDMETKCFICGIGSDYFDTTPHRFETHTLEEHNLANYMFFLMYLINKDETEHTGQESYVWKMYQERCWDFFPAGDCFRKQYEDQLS

Molecule: 8-Br-cADPR
effect on generation of cardiomyocytes [1]: promoted the generation of cardiomyocytes

Molecule: N=c1c2cc(Br)n3c2ncn1[C@@H]1O[C@H](COP(=O)(O)OP(=O)(O)OC[C@H]2O[C@@H]3C(O)[C@H]2O)C(O)C1O (some centres unmarked) [8-Br-7-deaza-cADPR]
mode of inhibition of cADPR action [2]: competitive inhibitors

Molecule: CNc1ccc2oc(C[C@H]3O[C@@]4(CC[C@H]3C)O[C@H]([C@H](C)C(=O)c3ccc[nH]3)[C@H](C)C[C@H]4C)nc2c1C(=O)O [A23187]
effect on cADPR-evoked Ca2+ responses in primary screen ([2]; 25 μM, positive control): inhibited | effect on NAADP-evoked Ca2+ responses in screen [3]: inhibited

IC50 ([2]; read-out: IC50, inhibition of cADPR-evoked Ca2+ release, sea urchin egg homogenate, cADPR 300 nM): 260 ± 23 nM | effect on [3H]-ryanodine binding (RyR1; contracting 30 μM free Ca2+): inhibited | effect on [3H]-ryanodine binding (RyR1; relaxed 100 nM free Ca2+): inhibited | effect on [3H]-ryanodine binding (RyR2; contracting 30 μM free Ca2+): inhibited | effect on [3H]-ryanodine binding (RyR2; relaxed 100 nM free Ca2+): inhibited
Molecule: CC1=C(C(=O)OC2CCCCC2)C(c2ccc([N+](=O)[O-])cc2)C2=C(CC(C)(C)CC2=O)N1 (centres unmarked) [FLI-06, cyclohexyl 2,7,7-trimethyl-4-(4-nitrophenyl)-5-oxo-1,4,5,6,7,8-hexahydroquinoline-3-carboxylate]
effect on cADPR-evoked Ca2+ signals ([2]; cADPR 300 nM): blocked | mode of inhibition of cADPR action [2]: non-competitive inhibition | effect on NAADP-evoked Ca2+ release [4]: did not impact | effect on IP3-evoked Ca2+ release (IP3-evoked Ca^2+ release): did not impact | effect on caffeine-evoked Ca2+ release [5]: blocked | effect on ryanodine-evoked Ca2+ release [6]: blocked | intrinsic agonist activity (Ca2+ elevation without cADPR) [7]: did not result from any intrinsic agonist activity | effect on cADPR-evoked Ca2+ transient (U2OS cells): reduced | contraction phenotype [8]: earlier contraction phenotype | expression of cardiomyocyte-specific troponin T [8]: enhanced expression

effect on [3H]-ryanodine binding (RyR1; contracting 30 μM free Ca2+): did not elicit any effects | effect on [3H]-ryanodine binding (RyR1; relaxed 100 nM free Ca2+): did not elicit any effects | effect on [3H]-ryanodine binding (RyR2; contracting 30 μM free Ca2+): did not elicit any effects | effect on [3H]-ryanodine binding (RyR2; relaxed 100 nM free Ca2+): did not elicit any effects
Molecule: N=c1c2ncn3c2ncn1[C@@H]1O[C@H](COP(=O)(O)OP(=O)(O)OC[C@H]2O[C@@H]3[C@H](O)[C@@H]2O)[C@@H](O)[C@H]1O [cADPR, cyclic adenosine 5′-diphosphate ribose]

Molecule: COC(=O)C1=C(C)NC(C)=C(C(=O)OC)C1c1ccccc1[N+](=O)[O-] [nifedipine, dimethyl 2,6-dimethyl-4-(2-nitrophenyl)-1,4-dihydropyridine-3,5-dicarboxylate]
inhibition of cADPR-evoked Ca2+ signals ([2]; 25 μM): ~3%

Molecule: COCCOC(=O)C1=C(C)NC(C)=C(C(=O)OC(C)C)C1c1cccc([N+](=O)[O-])c1 (centres unmarked) [nimodipine, 3-O-(2-methoxyethyl) 5-O-propan-2-yl 2,6-dimethyl-4-(3-nitrophenyl)-1,4-dihydropyridine-3,5-dicarboxylate]
inhibition of cADPR-evoked Ca2+ signals ([2]; 25 μM): ~5%

Molecule: NC(=S)c1ccc[n+]([C@@H]2O[C@H](COP(=O)([O-])OP(=O)(O)OC[C@H]3O[C@@H](n4cnc5c(N)ncnc54)[C@H](OP(=O)(O)O)[C@@H]3O)[C@@H](O)[C@H]2O)c1 [thio-NADP]
effect on NAADP-evoked Ca2+ responses in screen [3]: selectively desensitized
